The values below come from the M2OR odorant receptor database.

The first experiment deals with T1, UniProt Q7TRE4.
T1 sequence (whole entry): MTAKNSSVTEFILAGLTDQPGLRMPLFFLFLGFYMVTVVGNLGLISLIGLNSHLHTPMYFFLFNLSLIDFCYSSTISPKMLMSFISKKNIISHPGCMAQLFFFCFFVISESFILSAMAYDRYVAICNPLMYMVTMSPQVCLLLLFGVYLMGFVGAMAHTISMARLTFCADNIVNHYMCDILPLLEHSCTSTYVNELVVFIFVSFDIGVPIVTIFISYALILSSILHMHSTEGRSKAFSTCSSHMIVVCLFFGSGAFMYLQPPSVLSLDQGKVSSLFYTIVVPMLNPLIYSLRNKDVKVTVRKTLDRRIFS
To be noted: stereoisomer not certain. In outline:
(§1)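 Each entry records the cell line, G-protein, co-transfected protein and tags used. Methods varied with the source, often transient luciferase assays in mammalian cell lines. A receptor–molecule pair is called responsive (active) if the original authors judged its signal statistically different from baseline and non-responsive (inactive) otherwise.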
For the molecule `CCCCOC(=O)C(C)OC(=O)CCC` (configuration not stated), the “odorant receptor agonist call” value is “inactive”.
Same read-out and setting: under `CC(C)=CCCC(C)=CCO` stands “inactive”; under `O=C(c1ccccc1)c1ccccc1`, “inactive”; under `CCCCCCOC(C)=O`, “inactive”.
The same measure, in the same setting: under `CCCCCCC(=O)[O-].[H+]` stands “inactive”.
Still for that read-out and setting: as for `CCCCCCCC(=O)[O-].[H+]`, the entry is “inactive”; as for `CCCCCCC(C)=O`, “inactive”.
For `CCC(C(=O)O)c1ccccc1` (configuration not stated), the “odorant receptor agonist call” value was “inactive”.
As to `CC(=O)Oc1ccccc1`, the “odorant receptor agonist call” value is “inactive”.
Still for that read-out and setting: as for `CCCCCO`, the entry is “inactive”; as for `CCCC(C)=O`, “inactive”.

The next experiment addresses T2, UniProt Q7TRM0.
T2 sequence (whole entry): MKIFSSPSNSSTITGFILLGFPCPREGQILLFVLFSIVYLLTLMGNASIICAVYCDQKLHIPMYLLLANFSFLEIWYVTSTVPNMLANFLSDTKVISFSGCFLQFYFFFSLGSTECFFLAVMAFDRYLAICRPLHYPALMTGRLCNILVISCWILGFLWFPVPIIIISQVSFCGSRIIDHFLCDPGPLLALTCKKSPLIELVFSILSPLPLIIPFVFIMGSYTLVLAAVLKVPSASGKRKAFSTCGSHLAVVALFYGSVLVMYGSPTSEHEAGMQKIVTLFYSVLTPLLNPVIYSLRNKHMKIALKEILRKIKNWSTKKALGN
Conditions: stereoisomer not certain. In outline: as §1
Consider `O=C(O)CCCCCBr`, for which the “odorant receptor agonist call” value was “inactive”.
In the case of `O=C([O-])CCCCCCC(=O)[O-].[H+].[H+]`, the “odorant receptor agonist call” value was “inactive”.
On the same count and under the same terms, under `O=C([O-])CCCCCCCC(=O)[O-].[H+].[H+]` stands “inactive”; under `CCCCCCC(=O)[O-].[H+]`, “inactive”.
The same measure, in the same setting: under `CCCCCCCC(=O)[O-].[H+]` stands “inactive”.

The target in a further experiment is T3, UniProt Q7TRN9.
T3 sequence (whole entry): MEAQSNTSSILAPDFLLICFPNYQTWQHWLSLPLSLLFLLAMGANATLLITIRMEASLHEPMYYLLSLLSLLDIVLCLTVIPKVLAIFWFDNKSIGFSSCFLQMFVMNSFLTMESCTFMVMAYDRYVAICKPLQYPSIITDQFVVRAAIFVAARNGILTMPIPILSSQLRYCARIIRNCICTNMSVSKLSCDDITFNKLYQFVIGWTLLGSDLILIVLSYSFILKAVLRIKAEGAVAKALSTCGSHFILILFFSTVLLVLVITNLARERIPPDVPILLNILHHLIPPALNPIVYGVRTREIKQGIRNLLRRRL
Conditions: stereoisomer not certain. The procedure, abridged: as §1
On to `O=C(O)CCCCCBr`, for which the “odorant receptor agonist call” value was “inactive”.
Same read-out and setting: under `O=C([O-])CCCCCCC(=O)[O-].[H+].[H+]` stands “inactive”; under `O=C([O-])CCCCCCCC(=O)[O-].[H+].[H+]`, “inactive”; under `CCCCCCC(=O)[O-].[H+]`, “active”.
Still for that read-out and setting: under `CCCCCCCC(=O)[O-].[H+]` stands “active”; under `CCCCCO`, “inactive”.

A further experiment has as its target T4, UniProt Q7TRR8.
T4 sequence (whole entry): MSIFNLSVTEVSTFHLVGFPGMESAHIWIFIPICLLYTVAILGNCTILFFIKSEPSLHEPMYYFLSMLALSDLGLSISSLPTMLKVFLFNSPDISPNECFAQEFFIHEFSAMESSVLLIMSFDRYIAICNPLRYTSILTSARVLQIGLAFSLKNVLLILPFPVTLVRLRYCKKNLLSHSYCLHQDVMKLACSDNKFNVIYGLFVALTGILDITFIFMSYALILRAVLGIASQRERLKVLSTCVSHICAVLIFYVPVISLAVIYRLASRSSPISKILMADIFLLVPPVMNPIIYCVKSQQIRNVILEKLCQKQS
To be noted: stereoisomer not certain. The procedure, abridged:
as §1
`O=C(O)CCCCCBr`: the “odorant receptor agonist call” value was “inactive”.
On the same count and under the same terms, as for `O=C([O-])CCCCCCC(=O)[O-].[H+].[H+]`, the entry is “inactive”.
The same measure, in the same setting: as for `O=C([O-])CCCCCCCC(=O)[O-].[H+].[H+]`, the entry is “inactive”; as for `CCCCCCC(=O)[O-].[H+]`, “inactive”; as for `CCCCCCCC(=O)[O-].[H+]`, “inactive”.
The same measure, in the same setting: as for `CCCCCO`, the entry is “inactive”.

A further experiment addresses T5, UniProt Q7TRW1.
T5 sequence (whole entry): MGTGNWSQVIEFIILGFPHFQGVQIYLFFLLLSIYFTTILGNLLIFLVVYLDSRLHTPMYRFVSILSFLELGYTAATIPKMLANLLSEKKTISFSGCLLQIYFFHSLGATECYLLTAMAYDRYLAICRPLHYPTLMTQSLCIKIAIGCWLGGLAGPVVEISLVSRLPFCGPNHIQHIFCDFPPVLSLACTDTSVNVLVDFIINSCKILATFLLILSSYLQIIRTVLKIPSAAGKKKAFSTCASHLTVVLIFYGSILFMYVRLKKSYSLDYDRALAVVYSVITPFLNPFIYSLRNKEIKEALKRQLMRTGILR
Conditions: stereoisomer not certain. In outline:
as §1
As to `CCCCOC(=O)C(C)OC(=O)CCC` (configuration not stated), the “odorant receptor agonist call” value is “inactive”.
Same read-out and setting: under `CC(C)=CCCC(C)=CCO` stands “inactive”; under `O=C(c1ccccc1)c1ccccc1`, “inactive”.
Still for that read-out and setting: as for `CCCCCCOC(C)=O`, the entry is “inactive”.
Same read-out and setting: as for `CCCCCCC(=O)[O-].[H+]`, the entry is “inactive”; as for `CCCCCCCC(=O)[O-].[H+]`, “inactive”; as for `CCCCCCC(C)=O`, “inactive”.
As for `CCC(C(=O)O)c1ccccc1` (configuration not stated), the “odorant receptor agonist call” value is “inactive”.
Same read-out and setting: as for `CC(=O)Oc1ccccc1`, the entry is “inactive”.
Same read-out and setting: as for `CCCCCO`, the entry is “inactive”; as for `CCCC(C)=O`, “inactive”.

The next experiment concerns the target T6, UniProt Q7TRX0.
T6 sequence (whole entry): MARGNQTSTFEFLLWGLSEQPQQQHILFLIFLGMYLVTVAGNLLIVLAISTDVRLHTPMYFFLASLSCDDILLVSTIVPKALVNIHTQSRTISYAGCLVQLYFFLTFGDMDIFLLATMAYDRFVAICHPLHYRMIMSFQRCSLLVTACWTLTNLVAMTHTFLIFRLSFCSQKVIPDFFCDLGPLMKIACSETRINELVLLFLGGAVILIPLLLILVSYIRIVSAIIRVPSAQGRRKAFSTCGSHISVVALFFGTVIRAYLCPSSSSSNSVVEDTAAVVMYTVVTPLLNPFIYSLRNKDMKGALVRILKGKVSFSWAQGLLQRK
Conditions: stereoisomer not certain. The procedure, abridged: as §1
As for `CCCC=O`, the “odorant receptor agonist call” value was “inactive”.
With `CC=Cc1ccc(OC)cc1`, the “odorant receptor agonist call” value was “inactive”.
Same read-out and setting: under `O=C(O)CCCCCBr` stands “inactive”; under `CCSCC`, “inactive”; under `CC(C)CCN`, “inactive”.
The same measure, in the same setting: as for `CC(=O)C1(C)CC2=C(CCCC2(C)C)CC1C` (configuration not stated), the entry is “inactive”; as for `CC(=O)OC1(C)CCC23CC1C(C)(C)C2CCC3C` (configuration not stated), “inactive”.
In the case of `C=CC(C)=CCC=C(C)CCC=C(C)C`, the “odorant receptor agonist call” value is “inactive”.
On the same count and under the same terms, as for `CC(C)=CCCC(C)=CCO`, the entry is “inactive”.
On the same count and under the same terms, as for `CCCCCCCCCCOC(C)=O`, the entry is “inactive”; as for `O=C(c1ccccc1)c1ccccc1`, “inactive”.
Same read-out and setting: as for `C1CCOCC1`, the entry is “inactive”; as for `CCCCCCOC(C)=O`, “inactive”; as for `O=C([O-])CCCCCCC(=O)[O-].[H+].[H+]`, “inactive”.
Turning to `CC=CC(=O)C1=C(C)CCCC1(C)C`, the “odorant receptor agonist call” value is “inactive”.
The same measure, in the same setting: as for `O=C([O-])CCCCCCCC(=O)[O-].[H+].[H+]`, the entry is “inactive”; as for `Cc1occc1SSc1ccoc1C`, “inactive”; as for `CCC=CCCCCC=O`, “inactive”.
Same read-out and setting: under `CCc1ncc(C)nc1CC` stands “inactive”; under `c1ccc2ncccc2c1`, “inactive”; under `CCCCCCCCCCCO`, “inactive”.
Turning to `CCCCCCC(C)=O`, the “odorant receptor agonist call” value is “inactive”.
Still for that read-out and setting: under `CC(=O)OCc1ccc2c(c1)OCO2` stands “inactive”.
On the same count and under the same terms, under `CC(=O)Oc1ccccc1` stands “inactive”; under `CCCCCCCOC(=O)C(C)C`, “inactive”; under `CCCCCCC(C)O` (configuration not stated), “inactive”.
On the same count and under the same terms, under `CCN(CC)CC` stands “inactive”; under `O=C(O)C1CCC1`, “inactive”.
